# Screening results as filed in PubChem BioAssay.
# Sampled rows, rich in hits. Any-hit rate of the full collection: about 5.8%.
# Pf Dd2 inh: P. falciparum Dd2 growth inhibition; activity change, % at 10 µM; SYBR Green, 72 h; hits give low values; actives 2.3% (n = 94,000); AID 1159554; in the data active means activity change below about -80%; inconclusive means no clear call, values can overlap the other calls
# T cruzi growth-1: blocks T. cruzi growth in NIH3T3 culture; AID 624255; actives 5.9% (n = 77,000); inhibition, % at 8.34 µM; T. cruzi beta-gal in NIH3T3, GalScreen luminescence, 90 h;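 active means mean inhibition above about 93%, with at least 55% of replicates each passing it, limit read from the data, passing the limit was not always enough; inconclusive means only one of those two conditions holds; inactive means neither condition holds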
# GASC1 inh: blocks human GASC-1 (KDM4C) demethylase activity; Q9H3R0; GST-KDM4C 2-372, H3K9me3 peptide, LANCE TR-FRET; inhibition, % at 12.5 µM; actives 0.15% (n = 96,000); AID 720574;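 active means mean replicate inhibition above about 25%, with at least 55% of replicates also reaching it, limit read from the data, passing the limit was not always enough; inconclusive means only one of those two conditions met; inactive means neither condition met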
#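 Compound: one test concentration per compound; Material: GST-GASC-1 enzyme fragment 2-372; Amount: GASC-1 enzyme at 10 nM final in reaction; Also added: H3K9me3 peptide substrate, Fe(II), 2-oxoglutarate; Technique: LANCE TR-FRET; Times: 30 min demethylation and 1 h detection at room temperature.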
# IDH1 R132H inh: inhibitors of human IDH1 R132H; AID 624101; inhibition, % at 10 µM; O75874; actives 0.18% (n = 70,000); IDH1 R132H reductase, diaphorase/resazurin fluorescence, 60 min; in the data active means inhibition above about 34%; inconclusive means no clear call, values can overlap the other calls; inactive means below about 11%;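 further: 0% = DMSO and 100% = no enzyme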
# Target sequence (O75874 whole entry R132H): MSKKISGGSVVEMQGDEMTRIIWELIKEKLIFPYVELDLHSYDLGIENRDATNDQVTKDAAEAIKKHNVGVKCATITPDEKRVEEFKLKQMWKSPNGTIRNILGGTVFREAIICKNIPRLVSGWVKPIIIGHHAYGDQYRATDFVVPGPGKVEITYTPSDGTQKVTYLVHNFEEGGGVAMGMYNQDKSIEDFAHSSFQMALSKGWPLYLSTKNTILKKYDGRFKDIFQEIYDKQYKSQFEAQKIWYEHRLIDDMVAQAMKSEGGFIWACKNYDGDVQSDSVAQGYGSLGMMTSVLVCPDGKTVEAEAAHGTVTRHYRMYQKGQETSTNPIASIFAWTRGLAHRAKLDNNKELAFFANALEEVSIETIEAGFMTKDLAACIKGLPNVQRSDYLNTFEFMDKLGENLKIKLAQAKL
# T cruzi growth-2: blocks T. cruzi growth in NIH3T3 host cells; T. cruzi beta-gal in NIH3T3, GalScreen luminescence, 90 h; inhibition, % at 8.35 µM; actives 72% (n = 5,600); shares compounds with T cruzi growth-1;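 active means mean replicate inhibition above about 95% and at least 55% of replicates individually reaching it, limit read from the data; inconclusive means only one of the two criteria is met; inactive means neither criterion is met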
# T cruzi growth-3: inhibitors of T. cruzi proliferation. inhibition, % at 2.09 µM. T. cruzi beta-gal in NIH3T3, GalScreen luminescence, 90 h. AID 651740. shares compounds with T cruzi growth-1. actives 21% (n = 5,600);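 active means mean inhibition above about 95%, with at least 55% of replicates also reaching it, limit read from the data; inconclusive means meets just one of the two conditions; inactive means meets neither condition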;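 further: plate controls were neutral control median for no effect and positive control median for full effect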
# 3T3 cytotox: NIH/3T3 (mouse) viability loss; shares compounds with T cruzi growth-1; NIH/3T3 viability, CellTiter-Glo ATP luminescence, 90 h; cytotoxicity (signal decrease), % at 8.35 µM; actives 14% (n = 5,600); AID 651742;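 active means mean signal decrease across replicates above about 35% based on untreated-well scatter, with enough replicates individually passing, limit read from the data; inconclusive means no rule stated though some were filed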;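 further: 0% = median of neutral control wells and 100% = median of positive control wells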
# 3T3 cytotox 2: cytotoxicity in mouse NIH/3T3 fibroblasts | shares compounds with T cruzi growth-1 | NIH/3T3 viability, CellTiter-Glo ATP luminescence, 90 h | inhibition, % at 24.9 µM | actives 56% (n = 5,600);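 active means mean loss of cell viability signal at or above a set limit, and enough replicates individually reaching it; inconclusive means meets only the mean limit or only the replicate share; inactive means meets neither condition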;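 further: 0% = median of neutral control wells and 100% = median of positive control wells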
# An asterisk follows results filed as active; ? = inconclusive; / = not tested or not shown; + = active, no number.
SMILES,Pf Dd2 inh,T cruzi growth-1,GASC1 inh,IDH1 R132H inh,T cruzi growth-2,T cruzi growth-3,3T3 cytotox,3T3 cytotox 2
Cc1ccc(S(=O)(=O)NC(C)C(=O)Nc2cc([N+](=O)[O-])ccc2C)cc1 (centres undefined),/,/,/,1,/,/,/,/
OC[C@H]1[C@H](c2ccc(-c3cccc(F)c3)cc2)[C@H]2CN(Cc3cncnc3)CCCCN21,-22,94*,1,/,92,-5,15,105*
COc1ccc(NC(=O)Nc2ccc3c(c2)C(=O)N([C@H](C)CO)C[C@@H](C)[C@@H](CN(C)Cc2ccc4c(c2)OCO4)OCCCC[C@@H](C)O3)cc1,-78,124*,-1,0,100*,82,17,37*
COc1ccc(OC)c(CN=c2c([N+](=O)[O-])nn(-c3ccc(Cl)cc3)n2O)c1,/,/,/,0,/,/,/,/
O=C(C[C@H]1CC[C@@H](NC(=O)Nc2cc(F)ccc2F)[C@H](CO)O1)Nc1ccc(-c2ccccc2)cc1,-7,132*,-2,0,106*,75,23,32*
N#C[C@@H]1[C@H](c2ccc(-c3cccc(F)c3)cc2)[C@H](CO)N1C(=O)NC1CCCC1,-77,97*,-1,/,109*,104*,17,27
CO[C@H]1CN(C)C(=O)c2cc(NS(=O)(=O)c3cccc(F)c3)ccc2OC[C@@H](C)N(Cc2cc(F)ccc2F)C[C@H]1C,-33,?,-2,0,111*,76,-8,52*
O=C(C[C@@H]1CC[C@H]2[C@@H](COC[C@H](O)CN2Cc2ccc(Cl)cc2)O1)Nc1nccs1,-30,20,-2,/,/,/,/,/
O=C(c1ccc(F)cc1)N1CC[C@@H]2[C@H](CO)Nc3ccc(-c4ccccc4F)cc3[C@@H]21,-3,?,-2,/,98*,95,6,85*
CC(C)c1ccc(NC(=O)CSc2n[nH]c(-c3ccccc3Cl)n2)cc1,/,/,/,0,/,/,/,/
CCCC#Cc1ccc([C@@H]2[C@@H](CO)N(C(=O)C3CCCC3)[C@H]2C#N)cc1,-32,100*,0,/,97*,98*,-1,5
O=C(CSc1nnc(-c2ccncc2)n1-c1ccc(Cl)cc1)Nc1ccccc1-c1ccccc1,/,/,/,0,/,/,/,/
C[C@@H]1CCCCO[C@@H](CN(C)S(=O)(=O)c2cn(C)cn2)[C@H](C)CN([C@H](C)CO)C(=O)c2cc(NC(=O)Nc3cccc4ccccc34)ccc2O1,-52,63,-3,/,/,/,/,/
C[C@@H]1CN([C@H](C)CO)C(=O)c2cc(NS(=O)(=O)c3ccc(F)cc3)ccc2O[C@@H](C)CCCCO[C@@H]1CN(C)S(=O)(=O)c1ccc(F)cc1,-73,107*,0,/,103*,72,-13,2
C[C@@H]1CCCCO[C@H](CN(C)C)[C@H](C)CN([C@@H](C)CO)C(=O)c2cc(NC(=O)Nc3cccc4ccccc34)ccc2O1,-37,74,-1,-5,/,/,/,/
O=C(NCCN1CCOCC1)C1COc2ccccc2O1 (centres undefined),/,/,/,0,/,/,/,/
C[C@H](CO)N1C[C@H](C)[C@H](CN(C)C(=O)CC2CC2)Oc2cc(C#CCC3CCCC3)ccc2S1(=O)=O,-66,121*,-4,3,99*,63,2,104*
C[C@H](CO)N1C[C@H](C)[C@H](CN(C)C(=O)C2CCCCC2)Oc2ncc(/C=C/c3ccccc3)cc2C1=O,?,85,0,-1,/,/,/,/
COc1ccccc1C#Cc1ccc2c(c1)O[C@@H](CN(C)Cc1ccncc1)[C@@H](C)CN([C@H](C)CO)S2(=O)=O,-78,98*,-1,-5,102*,104*,-8,-16
N#Cc1sc2c(c1OC(=O)c1cccs1)c(=O)n(-c1ccccc1)c(=S)n2-c1ccccc1,/,/,/,1,/,/,/,/
CCCC#Cc1ccc([C@@H]2[C@H]3CN(S(=O)(=O)CC)CCCCN3[C@H]2CO)cc1,6,17,0,/,/,/,/,/
O=C(Nc1ccccc1)N1CCCCN2[C@@H](CO)[C@H](c3ccc(C#CC4CC4)cc3)[C@@H]2C1,-18,108*,-1,/,89,70,?,103*
COc1cccc(CN2CCCCN3[C@H](CO)[C@H](c4ccc(-c5cccc(C#N)c5)cc4)[C@@H]3C2)c1,-64,111*,-3,/,108*,101*,11,102*
COc1ccc(S(=O)(=O)N(C)C[C@@H]2OCCCC[C@H](C)Oc3ccc(NC(=O)Nc4ccc5c(c4)OCO5)cc3C(=O)N([C@H](C)CO)C[C@@H]2C)cc1,-81*,103*,1,/,107*,90,10,10
CC(=O)c1c(C)nn(CC(O)COc2ccc(C(=O)c3ccc(Cl)cc3)cc2)c1C (centres undefined),/,/,/,0,/,/,/,/
SMILES,Pf Dd2 inh,T cruzi growth-1,GASC1 inh,IDH1 R132H inh,T cruzi growth-2,T cruzi growth-3,3T3 cytotox,3T3 cytotox 2
Cc1ccc(-c2ccc([C@H]3[C@H](CO)N4CCCCN(S(=O)(=O)c5ccccc5C)C[C@@H]34)cc2)cc1,-48,75,0,/,/,/,/,/
Cc1ccc(S(=O)(=O)N(CC(=O)O)c2cc(Cl)ccc2C)cc1,/,/,/,0,/,/,/,/
C[C@H](CO)N1C[C@H](C)[C@H](CN(C)C(=O)Nc2ccc(F)cc2)Oc2cc(/C=C/c3ccccc3)ccc2S1(=O)=O,-79,122*,/,-1,99*,105*,12,36*
C[C@@H]1CN([C@H](C)CO)C(=O)c2cc(NC(=O)Cc3ccccc3)ccc2O[C@@H](C)CCCCO[C@@H]1CN(C)S(=O)(=O)c1ccc(Cl)cc1,-84*,108*,-2,/,109*,85,-13,22
C[C@@H]1CN([C@H](C)CO)S(=O)(=O)c2ccc(C#Cc3ccccc3)cc2O[C@@H]1CN(C)S(C)(=O)=O,-40,69,-4,-1,/,/,/,/
COCC(=O)Nc1ccc2c(c1)[C@H]1C[C@@H](CC(=O)NCc3ccc(-c4ccccc4)cc3)O[C@@H](CO)[C@H]1O2,-20,36,-1,0,/,/,/,/
